Data taken from ChEMBL document CHEMBL1151808, “Substrate promiscuity of the cyclic dipeptide prenyltransferases from Aspergillus fumigatus ( section sign)” (J Nat Prod, 2009).
Activity calls are given as the source filed them. The calls are words filed in the database; no cut-off is given here.

What was measured:
[1] = system: Aspergillus fumigatus; assay: Activity at 1.62 uM Aspergillus fumigatus CdpNPT assessed as compound conversion rate at 1 mM after 2 hrs by HPLC analysis in presence of dimethylallyl diphosphate relative to L-tryptophan
How it was run: (§1)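 His6-CdpNPT (1.62 µM) or His6-FtmPT1 (1.68 µM) with 1 mM tryptophan derivative and 2 mM DMAPP in Tris-HCl pH 7.5/CaCl2, 37 °C for 2 or 16 h. MeOH quench, then RP18 HPLC with 30–70% MeOH gradient. Conversion expressed relative to L-tryptophan; two independent assays.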

[2] = target: Tryprostatin B synthase ftmPT1 (Aspergillus fumigatus) (UniProt Q4WAW7); assay: Activity at 1.68 uM Aspergillus fumigatus FtmPT1 assessed as compound conversion rate at 1 mM after 2 hrs by HPLC analysis in presence of dimethylallyl diphosphate relative to L-tryptophan; how it was run: as §1
[3] = target: Tryprostatin B synthase ftmPT1 (Aspergillus fumigatus) (UniProt Q4WAW7); assay: Activity at 1.68 uM Aspergillus fumigatus FtmPT1 assessed as compound conversion rate at 1 mM after 16 hrs by HPLC analysis in presence of dimethylallyl diphosphate relative to L-tryptophan; how it was run: as §1
[4] = system: Aspergillus fumigatus; assay: Activity at 1.62 uM Aspergillus fumigatus CdpNPT assessed as compound conversion rate at 1 mM after 16 hrs by HPLC analysis in presence of dimethylallyl diphosphate relative to L-tryptophan; how it was run: as §1
[5] = target: Tryprostatin B synthase ftmPT1 (Aspergillus fumigatus) (UniProt Q4WAW7); assay: Ratio Kcat to Km for Aspergillus fumigatus FtmPT1 by HPLC analysis relative to L-tryptophan
[6] = target: Tryprostatin B synthase ftmPT1 (Aspergillus fumigatus) (UniProt Q4WAW7); assay: Activity at 0.54 uM Aspergillus fumigatus FtmPT1 assessed as compound conversion at 1 mM after 2 hrs by HPLC analysis in presence of dimethylallyl diphosphate
How it was run: (§2)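 Performed in 50 mM Tris-HCl (pH 7.5) with 10 mM CaCl2, 1 mM tryptophan or derivative, and 2 mM DMAPP, using purified His6-tagged recombinant enzyme at 37 °C. Reactions were stopped with an equal volume of MeOH and protein removed by centrifugation. Products were quantified by RP18 HPLC as the conversion rate of substrate. Two independent assays were run.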

[7] = target: Tryprostatin B synthase ftmPT1 (Aspergillus fumigatus) (UniProt Q4WAW7); assay: Activity at 0.28 uM Aspergillus fumigatus FtmPT1 assessed as compound conversion at 1 mM after 2 hrs by HPLC analysis in presence of dimethylallyl diphosphate; how it was run: as §2
[8] = target: Tryprostatin B synthase ftmPT1 (Aspergillus fumigatus) (UniProt Q4WAW7); assay: Activity at 1.68 uM Aspergillus fumigatus FtmPT1 assessed as compound conversion at 1 mM after 2 hrs by HPLC analysis in presence of dimethylallyl diphosphate
[9] = target: Tryprostatin B synthase ftmPT1 (Aspergillus fumigatus) (UniProt Q4WAW7); assay: Activity at 1.12 uM Aspergillus fumigatus FtmPT1 assessed as compound conversion rate at 1 mM after 16 hrs by HPLC analysis in presence of dimethylallyl diphosphate; how it was run: as §2
[10] = system: Aspergillus fumigatus; assay: Activity at 1.62 uM Aspergillus fumigatus CdpNPT assessed as compound conversion rate at 1 mM after 2 hrs by HPLC analysis in presence of dimethylallyl diphosphate; how it was run: as §2
[11] = system: Aspergillus fumigatus; assay: Ratio Kcat to Km for Aspergillus fumigatus CdpNPT by HPLC analysis relative to L-tryptophan
How it was run: (§3)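 Kinetics: 2 mM DMAPP (final) with L-tryptophan up to 5 mM, or cyclic dipeptides, in Tris-HCl pH 7.5/CaCl2 at 37 °C. Products quantified by HPLC. Km and kcat from Lineweaver-Burk and Hanes-Woolf plots; kcat/Km expressed as ratio to L-tryptophan.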

[12] = system: Aspergillus fumigatus; assay: Activity at 0.54 uM Aspergillus fumigatus CdpNPT assessed as compound conversion rate at 1 mM after 2 hrs by HPLC analysis in presence of dimethylallyl diphosphate
How it was run: (§4)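 Recombinant His6-CdpNPT (0.11–1.62 µM) with 1 mM substrate and 2 mM DMAPP in 50 mM Tris-HCl pH 7.5, 10 mM CaCl2, 100 µL, 37 °C for 2 h. Heat-inactivated enzyme served as control. Stopped with MeOH, protein spun off, products read by RP18 HPLC as peaks and retention times, conversion from peak areas.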

[13] = system: Aspergillus fumigatus; assay: Activity at 0.11 to 1.62 uM Aspergillus fumigatus CdpNPT assessed as product formation at 1 mM after 2 hrs by HPLC analysis; how it was run: as §4
[14] = system: Aspergillus fumigatus; assay: Activity at 0.11 uM Aspergillus fumigatus CdpNPT assessed as compound conversion rate at 1 mM after 2 hrs by HPLC analysis in presence of dimethylallyl diphosphate; how it was run: as §4
[15] = system: Aspergillus fumigatus; assay: Activity at Aspergillus fumigatus CdpNPT by HPLC analysis; how it was run: as §3
[16] = system: Aspergillus fumigatus; assay: Activity at 0.28 uM Aspergillus fumigatus CdpNPT assessed as compound conversion rate at 1 mM after 2 hrs by HPLC analysis in presence of dimethylallyl diphosphate; how it was run: as §4
[17] = target: Tryprostatin B synthase ftmPT1 (Aspergillus fumigatus) (UniProt Q4WAW7); assay: Activity at 1.12 uM Aspergillus fumigatus FtmPT1 assessed as compound retention time after 2 hrs by HPLC analysis
How it was run: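 His6-FtmPT1 at 1.12 µM, 100 µL, in 50 mM Tris-HCl pH 7.5, 10 mM CaCl2 with DMAPP, 37 °C for 2 h. HPLC product retention time recorded.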

[18] = system: Aspergillus fumigatus; assay: Activity at 1.62 uM Aspergillus fumigatus CdpNPT assessed as compound conversion rate after 2 hrs by HPLC analysis; how it was run: as §4
[19] = system: Aspergillus fumigatus; assay: Activity at 1.62 uM Aspergillus fumigatus CdpNPT assessed as compound retention time after 2 hrs by HPLC analysis; how it was run: as §4

Tryprostatin B synthase ftmPT1 (Aspergillus fumigatus), sequence (Q4WAW7 whole entry): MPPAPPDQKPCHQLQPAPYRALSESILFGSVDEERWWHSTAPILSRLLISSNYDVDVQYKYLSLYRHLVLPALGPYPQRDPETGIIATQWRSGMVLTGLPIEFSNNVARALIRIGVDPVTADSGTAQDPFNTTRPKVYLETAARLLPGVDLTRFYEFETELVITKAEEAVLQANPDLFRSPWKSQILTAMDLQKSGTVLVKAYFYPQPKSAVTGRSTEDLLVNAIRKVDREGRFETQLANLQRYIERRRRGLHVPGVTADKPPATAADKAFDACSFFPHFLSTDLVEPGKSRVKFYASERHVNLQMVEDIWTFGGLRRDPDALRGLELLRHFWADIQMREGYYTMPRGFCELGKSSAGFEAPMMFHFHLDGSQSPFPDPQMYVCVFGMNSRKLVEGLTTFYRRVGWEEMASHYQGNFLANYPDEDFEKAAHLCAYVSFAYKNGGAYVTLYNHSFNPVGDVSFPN

Row | SMILES | Activity [1] | Activity [2] | Activity [3] | Activity [4] | also measured
1 | N[C@H](CC(=O)O)Cc1c[nH]c2ccccc12 | < 3.4% | < 5.5% | < 1.1% | < 1.1% | 
2 | N[C@@H](Cc1c[nH]c2ccc(F)cc12)C(=O)O | < 0.7% | < 1.2% | 4.3% | 1.9% | 
3 | CC(N)(Cc1c[nH]c2ccccc12)C(=O)O (racemic) | 25% | < 2.3% | 1% | 24.5% | 
4 | Cc1cccc2[nH]cc(CC(N)C(=O)O)c12 (racemic) | 72.6% | 16% | 19.4% | 61.4% | 
5 | Cc1ccc2c(CC(N)C(=O)O)c[nH]c2c1 (racemic) | < 0.9% | 148% | 96% | 13.5% | 
6 | CN[C@@H](Cc1c[nH]c2ccccc12)C(=O)O | 126% | < 3.7% | 29.4% | 114% | 
7 | Cc1ccc2[nH]cc(CC(N)C(=O)O)c2c1 (racemic) | < 1.5% | < 2.4% | 10.3% | 20.2% | 
8 | Cn1cc(CC(N)C(=O)O)c2ccccc21 (racemic) | < 1.1% | < 1.7% | < 0.3% | < 0.3% | 
9 | O=C1N[C@@H](Cc2c[nH]c3ccccc23)C(=O)N2CCC[C@@H]12 |  |  |  |  | Ratio [5]: 675; Activity [6]: Active; Activity [7]: Active; Activity [8]: Active
10 | O=C(O)Cc1c[nH]c2ccccc12 | < 1.7% | < 2.8% | < 0.6% | 45.3% | 
11 | Cc1cccc2c(CC(N)C(=O)O)c[nH]c12 (racemic) | 50.6% | 76.4% | 64.1% | 37.9% | 
12 | N[C@@H](Cc1c[nH]c2ccc(O)cc12)C(=O)O | < 0.8% | < 1.3% | < 0.3% | < 0.3% | 
13 | N[C@@H](Cc1ccc(O)cc1)C(=O)O |  |  |  |  | Activity [9]: inactive; Activity [10]: inactive
14 | NC(Cc1c[nH]c2cc(F)ccc12)C(=O)O (racemic) | 17.7% | 55.1% | 55.5% | 13.8% | 
15 | O=C1N[C@H](Cc2c[nH]c3ccccc23)C(=O)N[C@H]1Cc1ccc(O)cc1 |  |  |  |  | Ratio [11]: 598; Activity [12]: Active; Activity [13]: Active; Activity [14]: Active; Km [15]: 128 µM; kcat [15]: 0.46 s⁻¹; Activity [16]: Active
16 | N[C@@H](Cc1c[nH]c2ccccc12)C(=O)O |  |  |  |  | Activity [17]: 13.9 min; Activity [18]: 18.1%; Activity [19]: 16.5 min; Activity [13]: Active; Km [15]: 830 µM; kcat [15]: 0.005 s⁻¹
17 | NCCc1c[nH]c2ccccc12 | < 3.3% | < 5.3% | < 1.1% | < 1% | 
18 | NC(Cc1c[nH]c2ccc(Br)cc12)C(=O)O (racemic) | < 1.2% | < 1.9% | < 0.4% | < 0.4% | 
